# Source: ChEMBL document CHEMBL5715938, “The protein kinase Cbeta-selective inhibitor, Enzastaurin (LY317615.HCl), suppresses signaling through the AKT pathway, induces apoptosis, and suppresses growth of human colon cancer and glioblastoma xenografts” (Cancer Res, 2005)
# Activity calls are given as the source filed them. No cut-off for these calls is given here.
# Molecular target: Glycogen synthase kinase-3 beta (Homo sapiens) (UniProt P49841)
# Assay: Inhibition of GSK3beta phosphorylation at serine 9 residue in human HCT-116 cells at 1 micromol/L by Western blotting analysis
# Assay type: cell-based
# Conditions: dose 1.0 µmol/L, time <= 4.0 hrs
# Procedure, shortened: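 Cultured tumor cells treated with 1 μmol/L drug; lysates in cell extraction buffer with protease inhibitors, western blotted with phospho-specific antibodies (pGSK3β Ser9, pAKT Thr308, phospho-ERK) alongside total GSK3β/AKT.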
# Sequence of Glycogen synthase kinase-3 beta (Homo sapiens) (P49841 whole entry, looked up): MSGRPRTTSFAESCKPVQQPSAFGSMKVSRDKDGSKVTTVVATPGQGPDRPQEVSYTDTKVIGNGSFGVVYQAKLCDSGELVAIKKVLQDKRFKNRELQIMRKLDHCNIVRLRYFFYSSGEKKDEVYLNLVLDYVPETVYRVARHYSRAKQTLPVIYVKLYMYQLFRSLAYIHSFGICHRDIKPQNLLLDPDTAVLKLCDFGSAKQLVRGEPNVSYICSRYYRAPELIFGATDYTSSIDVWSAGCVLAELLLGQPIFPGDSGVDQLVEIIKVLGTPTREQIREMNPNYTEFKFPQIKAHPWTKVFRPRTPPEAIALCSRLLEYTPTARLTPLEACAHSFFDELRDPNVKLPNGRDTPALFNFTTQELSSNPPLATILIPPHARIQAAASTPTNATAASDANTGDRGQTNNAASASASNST
compound,measurement,value
CO[C@@H]1[C@H](N(C)C(=O)c2ccccc2)C[C@H]2O[C@]1(C)n1c3ccccc3c3c4c(c5c6ccccc6n2c5c31)C(=O)NC4,inhibition,Active
